Source: ChEMBL document CHEMBL5252513, “Identification of a Benzoisoxazoloazepine Inhibitor (CPI-0610) of the Bromodomain and Extra-Terminal (BET) Family as a Candidate for Human Clinical Trials” (J Med Chem, 2016)
Activity calls are given as the source filed them. The rule behind the calls is not given here.

Experiments:
[1] = target: T1, Bromodomain-containing protein 4 (Homo sapiens, UniProt O60885); assay: Inhibition of BRD4 BD1 (unknown origin) using biotinylated ligand incubated for 60 mins by TR-FRET assay
[2] = target: T1, Bromodomain-containing protein 4; assay: Inhibition of BRD4 BD1 in human MV4-11 cells assessed as reduction of MYC RNA expression after 4 hrs by PCR analysis; assay type: cell-based
[3] = Protein binding in mouse plasma; assay type: ADME, cell-free; settings: read-out: PPB (converted)
[4] = Protein binding in human plasma; assay type: ADME, cell-free; settings: read-out: PPB (converted)
[5] = Protein binding in rat plasma; assay type: ADME, cell-free; settings: read-out: PPB (converted)
[6] = Intrinsic clearance in rat liver microsomes; assay type: ADME, Microsome
[7] = Protein binding in dog plasma; assay type: ADME, cell-free, Canis lupus familiaris; settings: read-out: PPB (converted)
[8] = Intrinsic clearance in dog liver microsomes; assay type: ADME, Canis lupus familiaris, Microsome; settings: read-out: CLH
[9] = Intrinsic clearance in mouse liver microsomes; assay type: ADME, Microsome; settings: read-out: CLH
[10] = Intrinsic clearance in human liver microsomes; assay type: ADME, Microsome; settings: read-out: CLH
[11] = Cmax in rat at 10 mg/kg,po; assay type: ADME, organism-based; design: dose 10 mg/kg, route po; settings: in vivo
[12] = Unbound AUC in rat at 10 mg/kg,po; assay type: ADME, organism-based; settings: in vivo
[13] = Oral bioavailability in rat at 10 mg/kg; assay type: ADME, organism-based; settings: in vivo
[14] = Unbound clearance in rat at 1 mg/kg,iv; assay type: ADME, organism-based; settings: in vivo
[15] = Clearance in rat assessed as liver blood flow at 1 mg/kg,iv; assay type: ADME, organism-based; settings: in vivo
[16] = Tmax in rat at 10 mg/kg,po; assay type: ADME, organism-based; settings: in vivo
[17] = AUC (0 to infinity) in rat at 10 mg/kg,po; assay type: ADME, organism-based; design: dose 10 mg/kg, route po; settings: in vivo
[18] = Volume of distribution at steady state in rat at 1 mg/kg,iv; assay type: ADME, organism-based; settings: in vivo, read-out: Vdss
[19] = Half life in rat plasma at 1 mg/kg,iv; assay type: ADME, organism-based
[20] = Total clearance in rat at 1 mg/kg,iv; assay type: ADME, organism-based; settings: in vivo
[21] = target: T1, Bromodomain-containing protein 4; assay: Displacement of biotinylated JQ1 from BRD4 BD1 (unknown origin) incubated for 20 mins by AlphaLISA assay
[22] = Cmax in rat at 5 mg/kg,po; assay type: ADME, organism-based; design: dose 5 mg/kg, route po; settings: in vivo
[23] = Oral bioavailability in rat at 5 mg/kg; assay type: ADME, organism-based; settings: in vivo
[24] = AUC (0 to infinity) in rat at 5 mg/kg,po; assay type: ADME, organism-based; design: dose 5 mg/kg, route po; settings: in vivo
[25] = Tmax in rat at 5 mg/kg,po; assay type: ADME, organism-based; settings: in vivo
[26] = Unbound AUC in rat at 5 mg/kg,po; assay type: ADME, organism-based; settings: in vivo
MV4-11 [27] = assay: Antitumor activity against human MV4-11 cells xenografted in BALB/c mouse assessed as complete tumor growth inhibition at 2 mg/kg,iv BIW in presence of at 10 mg/kg,sc BID for 28 days; assay type: functional, organism-based; settings: time 28.0 day
MV4-11 [28] = assay: Antitumor activity against human MV4-11 cells xenografted in BALB/c mouse assessed as slower tumor regrowth after drug therapy removal at 2 mg/kg,iv BIW in presence of at 10 mg/kg,sc BID for 28 days and measured after 28 days; assay type: functional, organism-based; settings: time 28.0 day
MV4-11 [29] = assay: Antitumor activity against human MV4-11 cells xenografted in BALB/c mouse assessed as modest tumor growth inhibition at 2 mg/kg,iv BIW for 28 days; assay type: functional, organism-based; settings: time 28.0 day
[30] = Toxicity against BALB/c mouse plasma xenografted with human MV4-11 cells assessed as body weight loss at 2 mg/kg,iv BIW in presence of at 10 mg/kg,sc BID for 28 days; assay type: organism-based; settings: in vivo, 672 h, time 28 day
Method in brief: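 MV-4-11 acute myeloid leukemia mouse xenograft; BET inhibitor given subcutaneously 10 mg/kg twice daily, doxorubicin 2 mg/kg IV twice weekly, alone or combined, for 28 days; body weight change (%) tracked over treatment against vehicle.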

[31] = target: T1, Bromodomain-containing protein 4; assay: Inhibition of BRD4 BD1 in human Raji cells assessed as reduction of MYC RNA expression after 4 hrs by PCR analysis; assay type: cell-based

Row | SMILES | IC50 [1] | EC50 [2] | fraction unbound [3] | fraction unbound [4] | fraction unbound [5] | predicted hepatic clearance (CLH) [6] | fraction unbound [7] | predicted hepatic clearance [8] | predicted hepatic clearance [9] | predicted hepatic clearance [10] | also measured
1 | CCNC(=O)C[C@@H]1N=C(c2ccc(Cl)cc2)c2ccccc2-c2c(C)noc21 | 0.052 µM | 0.21 µM | 0.01 | 0.02 | 0.04 | 2.52 L/h/kg | 0.02 | 1.74 L/h/kg | 3.66 L/h/kg | 1.08 L/h/kg | –
2 | COCCNC(=O)C[C@@H]1N=C(c2ccc(Cl)cc2)c2ccccc2-c2c(C)noc21 | 0.056 µM | 0.27 µM | 0.01 | < 0.01 | 0.07 | 2.7 L/h/kg | 0.03 | 1.8 L/h/kg | 4.92 L/h/kg | 1.14 L/h/kg | Cmax [11]: 0.38 µM; fAUC [12]: 0.084 µM·h; bioavailability [13]: 11%; CL free [14]: 31 L/h/kg; QH [15]: 66%; Tmax [16]: 40.2 min; AUC(0-inf) [17]: 1.2 µM·h; Vd [18]: 1.8 L/kg; half-life [19]: 72 min; clearance [20]: 2.2 L/h/kg
3 | Cc1nnc2n1-c1ccccc1C(c1ccc(Cl)cc1)=NC2 | 1.8 µM | – | – | – | – | – | – | – | – | – | –
4 | Cc1noc2c1-c1ccc(-c3ccc(N)nc3)cc1C(c1ccc(Cl)cc1)=N[C@H]2CC(N)=O | 0.007 µM | 0.033 µM | 0.02 | 0.04 | 0.09 | 2.04 L/h/kg | 0.02 | 1.5 L/h/kg | 2.16 L/h/kg | 0.78 L/h/kg | CL free [14]: 84 L/h/kg; QH [15]: 230%; Vd [18]: 5.4 L/kg; half-life [19]: 40.8 min; clearance [20]: 7.6 L/h/kg
5 | Cc1noc2c1-c1ccccc1C(c1ccc(Cl)cc1)=N[C@H]2CC(=O)OC(C)(C)C | – | – | – | – | – | – | – | – | – | – | IC50 [21]: 0.58 µM
6 | COc1nccc2c1C(c1ccc(Cl)cc1)=NCc1onc(C)c1-2 | 0.44 µM | – | – | – | – | – | – | – | – | – | –
7 | Cc1noc2c1-c1ccccc1C(c1ccc(Cl)cc1)=N[C@@H]2CC(=O)OC(C)(C)C | > 80 µM | – | – | – | – | – | – | – | – | – | –
8 | Cc1ccc(C2=N[C@@H](CC(N)=O)c3onc(C)c3-c3ccccc32)cc1 | 0.052 µM | 0.17 µM | 0.07 | 0.1 | 0.1 | 2.94 L/h/kg | 0.08 | 1.74 L/h/kg | 4.68 L/h/kg | 0.66 L/h/kg | –
9 | Cc1noc2c1-c1ccc(-c3cn(C)cn3)cc1C(c1ccc(Cl)cc1)=N[C@H]2CC(N)=O | 0.011 µM | 0.03 µM | 0.11 | 0.14 | 0.14 | < 0.6 L/h/kg | 0.11 | 1.38 L/h/kg | 1.68 L/h/kg | 0.66 L/h/kg | –
10 | Cc1noc2c1-c1ccccc1C(c1ccc(C#N)cc1)=N[C@H]2CC(N)=O | 0.094 µM | 0.22 µM | 0.13 | 0.11 | 0.33 | 0.96 L/h/kg | 0.22 | < 0.84 L/h/kg | 1.74 L/h/kg | 0.54 L/h/kg | Cmax [22]: 1.8 µM; CL free [14]: 3.9 L/h/kg; QH [15]: 39%; Vd [18]: 1.2 L/kg; bioavailability [23]: 56%; AUC(0-inf) [24]: 5.9 µM·h; Tmax [25]: 49.8 min; half-life [19]: 39.6 min; fAUC [26]: 2 µM·h; clearance [20]: 1.3 L/h/kg
11 | Cc1nsc2c1C(c1ccc(Cl)cc1)=NCc1onc(C)c1-2 | > 80 µM | > 4 µM | – | – | – | – | – | – | – | – | –
12 | COc1ccc(C2=N[C@@H](CC(N)=O)c3onc(C)c3-c3ccccc32)cc1 | 0.048 µM | 0.17 µM | 0.11 | 0.12 | 0.21 | 1.98 L/h/kg | 0.14 | 1.56 L/h/kg | 4.98 L/h/kg | 0.48 L/h/kg | –
13 | CCNC(=O)NC1N=C(c2ccc(Cl)cc2)c2ccccc2-c2c(C)noc21 (stereo not given) | 0.033 µM | 0.1 µM | 0.03 | 0.03 | 0.02 | 1.74 L/h/kg | 0.02 | 1.26 L/h/kg | 2.28 L/h/kg | 0.78 L/h/kg | –
14 | Cc1noc2c1-c1ccccc1C(c1ccc(Cl)cc1)=N[C@H]2CC(N)C(F)(F)F (stereo not given in full) | 11 µM | > 4 µM | 0.01 | 0.01 | 0.01 | 2.28 L/h/kg | 0.01 | 1.62 L/h/kg | 2.46 L/h/kg | 0.78 L/h/kg | –
15 | Cc1noc2c1-c1ccc(=O)n(C)c1C(c1ccc(Cl)cc1)=NC2 | 0.75 µM | 2.9 µM | – | – | – | – | – | – | – | – | –
16 | COc1cccc2c1C(=O)c1c(O)c3c(c(O)c1C2=O)C[C@@](O)(C(=O)CO)C[C@@H]3O[C@H]1C[C@H](N)[C@H](O)[C@H](C)O1 [DOXORUBICIN] | – | – | – | – | – | – | – | – | – | – | Activity (MV4-11 [27]): Active; Activity (MV4-11 [28]): Active; Activity (MV4-11 [29]): Active; Activity [30]: Non-Toxic
17 | Cc1noc2c1-c1c[nH]c(=O)cc1C(c1ccc(Cl)cc1)=NC2 | 0.53 µM | 1.1 µM | – | – | – | – | – | – | – | – | –
18 | Cc1noc2c1-c1ccccc1C(c1ccc(Cl)cc1)=NN2 | 0.88 µM | – | – | – | – | – | – | – | – | – | –
19 | Cc1noc2c1-c1ccccc1C(c1ccc(Cl)cc1)=NC2 | – | – | 0.01 | 0.01 | 0.01 | 2.4 L/h/kg | < 0.01 | 1.74 L/h/kg | 3.12 L/h/kg | 0.9 L/h/kg | –
20 | Cc1noc(N)c1-c1ccccc1 | 20 µM | – | – | – | – | – | – | – | – | – | –
21 | COc1ccc2c(c1)C(c1ccc(Cl)cc1)=N[C@@H](CC(N)=O)c1onc(C)c1-2 | 0.017 µM | 0.064 µM | 0.03 | 0.05 | 0.06 | 2.1 L/h/kg | 0.03 | 1.26 L/h/kg | 1.56 L/h/kg | 0.54 L/h/kg | Cmax [11]: 1.6 µM; fAUC [12]: 0.51 µM·h; bioavailability [13]: 60%; CL free [14]: 37 L/h/kg; QH [15]: 66%; Tmax [16]: 49.8 min; AUC(0-inf) [17]: 8.5 µM·h; Vd [18]: 1.7 L/kg; half-life [19]: 38.4 min; clearance [20]: 2.2 L/h/kg
22 | Cc1cccc2c1C(c1ccc(Cl)cc1)=N[C@@H](CC(N)=O)c1onc(C)c1-2 | 0.013 µM | 0.14 µM | 0.02 | 0.02 | 0.04 | 2.22 L/h/kg | 0.02 | 1.44 L/h/kg | 2.82 L/h/kg | 0.66 L/h/kg | Cmax [22]: 1.2 µM; CL free [14]: 63 L/h/kg; QH [15]: 76%; Vd [18]: 2.5 L/kg; bioavailability [23]: 92%; AUC(0-inf) [24]: 4.9 µM·h; Tmax [25]: 120 min; half-life [19]: 59.4 min; fAUC [26]: 0.2 µM·h; clearance [20]: 2.5 L/h/kg
23 | Cc1noc2c1-c1ccccc1C(c1ccccc1)=N[C@H]2CC(N)=O | 0.11 µM | 0.25 µM | 0.16 | 0.19 | 0.2 | 1.68 L/h/kg | 0.12 | 1.02 L/h/kg | 0.6 L/h/kg | < 0.3 L/h/kg | –
24 | CNc1ccc2c(n1)C(c1ccc(Cl)cc1)=NCc1onc(C)c1-2 | 0.059 µM | 0.44 µM | – | – | – | – | – | – | – | – | –
25 | Cc1onc2c1-c1ccccc1C(c1ccc(Cl)cc1)=NC2 | 1.3 µM | – | – | – | – | – | – | – | – | – | –
26 | Cc1noc2c1-c1ccnc(N)c1C(c1ccc(Cl)cc1)=NC2 | 0.09 µM | – | – | – | – | – | – | – | – | – | EC50 [31]: 0.72 µM
27 | Cc1noc2c1-c1cn(C)nc1C(c1ccc(Cl)cc1)=NC2 | 0.59 µM | 2.6 µM | – | – | – | – | – | – | – | – | –
28 | Cc1noc2c1-c1ccccc1C(c1ccc(Cl)cc1)=NC2C(N)=O (stereo not given) | 15 µM | 4 µM | 0.01 | 0.02 | – | 1.62 L/h/kg | 0.02 | 1.74 L/h/kg | 1.92 L/h/kg | 1.2 L/h/kg | –
